Results reported in ChEMBL document CHEMBL3392961, “Synthesis and in vitro characterization of cinnoline and benzimidazole analogues as phosphodiesterase 10A inhibitors” (Bioorg Med Chem Lett, 2015).

Legend:
[1] = target: cAMP and cAMP-inhibited cGMP 3',5'-cyclic phosphodiesterase 10A (Homo sapiens, UniProt Q9Y233); assay: Inhibition of human recombinant PDE10A catalytic domain pre-incubated for 5 mins before [3H]cAMP substrate addition and measured 20 mins post substrate addition by scintillation proximity assay
Chain of cAMP and cAMP-inhibited cGMP 3',5'-cyclic phosphodiesterase 10A (Q9Y233 whole entry, the tested form may be a part): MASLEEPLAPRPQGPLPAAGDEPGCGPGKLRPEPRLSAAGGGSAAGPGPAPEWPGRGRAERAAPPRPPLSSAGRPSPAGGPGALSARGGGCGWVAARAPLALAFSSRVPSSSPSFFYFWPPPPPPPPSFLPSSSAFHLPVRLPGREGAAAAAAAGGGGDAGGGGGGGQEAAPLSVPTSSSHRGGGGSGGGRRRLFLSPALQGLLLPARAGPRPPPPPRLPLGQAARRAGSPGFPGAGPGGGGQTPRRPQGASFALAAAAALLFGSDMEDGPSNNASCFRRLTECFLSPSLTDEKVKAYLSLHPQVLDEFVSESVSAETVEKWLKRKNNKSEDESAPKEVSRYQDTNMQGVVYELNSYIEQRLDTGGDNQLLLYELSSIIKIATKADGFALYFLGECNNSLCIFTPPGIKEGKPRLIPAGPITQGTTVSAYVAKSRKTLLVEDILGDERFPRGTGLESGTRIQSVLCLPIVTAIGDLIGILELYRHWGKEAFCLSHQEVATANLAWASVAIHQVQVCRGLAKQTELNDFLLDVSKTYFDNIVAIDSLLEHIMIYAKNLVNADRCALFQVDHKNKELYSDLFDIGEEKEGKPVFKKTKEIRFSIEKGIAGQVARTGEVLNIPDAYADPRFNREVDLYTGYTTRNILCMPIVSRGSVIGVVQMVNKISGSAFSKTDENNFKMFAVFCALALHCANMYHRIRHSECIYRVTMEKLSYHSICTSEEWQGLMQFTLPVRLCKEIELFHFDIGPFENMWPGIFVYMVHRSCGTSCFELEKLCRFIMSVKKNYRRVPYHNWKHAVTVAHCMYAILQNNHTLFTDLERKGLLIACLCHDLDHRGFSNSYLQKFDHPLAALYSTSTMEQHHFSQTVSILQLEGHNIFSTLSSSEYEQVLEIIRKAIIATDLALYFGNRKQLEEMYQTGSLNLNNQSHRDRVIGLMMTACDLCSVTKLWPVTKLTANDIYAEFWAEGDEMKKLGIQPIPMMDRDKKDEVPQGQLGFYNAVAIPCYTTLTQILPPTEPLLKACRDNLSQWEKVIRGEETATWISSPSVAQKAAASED

[2] = target: 3',5'-cyclic-AMP phosphodiesterase 4A (Homo sapiens, UniProt P27815); assay: Inhibition of human recombinant PDE4A pre-incubated for 5 mins before [3H]cAMP substrate addition and measured 20 mins post substrate addition by scintillation proximity assay
Chain of 3',5'-cyclic-AMP phosphodiesterase 4A (P27815 whole entry): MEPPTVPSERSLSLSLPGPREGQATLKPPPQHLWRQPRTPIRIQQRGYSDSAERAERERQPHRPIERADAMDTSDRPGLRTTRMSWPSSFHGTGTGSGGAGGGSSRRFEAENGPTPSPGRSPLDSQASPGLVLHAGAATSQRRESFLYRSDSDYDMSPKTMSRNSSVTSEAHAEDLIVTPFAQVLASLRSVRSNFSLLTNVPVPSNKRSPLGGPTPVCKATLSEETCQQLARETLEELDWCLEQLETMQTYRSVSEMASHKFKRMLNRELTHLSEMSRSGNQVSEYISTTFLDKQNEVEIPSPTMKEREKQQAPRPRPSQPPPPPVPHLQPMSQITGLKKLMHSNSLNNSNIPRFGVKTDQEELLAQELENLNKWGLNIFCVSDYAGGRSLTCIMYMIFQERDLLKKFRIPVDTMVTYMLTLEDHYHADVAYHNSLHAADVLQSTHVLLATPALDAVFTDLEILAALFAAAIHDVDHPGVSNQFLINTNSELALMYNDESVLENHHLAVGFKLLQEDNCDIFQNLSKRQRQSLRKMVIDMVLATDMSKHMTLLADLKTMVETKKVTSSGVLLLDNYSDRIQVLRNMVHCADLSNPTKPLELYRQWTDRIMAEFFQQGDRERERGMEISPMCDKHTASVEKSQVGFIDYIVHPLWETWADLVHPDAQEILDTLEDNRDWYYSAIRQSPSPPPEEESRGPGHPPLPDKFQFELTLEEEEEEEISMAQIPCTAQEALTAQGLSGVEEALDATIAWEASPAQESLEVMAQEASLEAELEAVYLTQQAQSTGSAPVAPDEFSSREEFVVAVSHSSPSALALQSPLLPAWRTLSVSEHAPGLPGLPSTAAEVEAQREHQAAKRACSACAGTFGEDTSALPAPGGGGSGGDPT
In short: (§1)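 Scintillation proximity assay on a fixed amount of recombinant human PDE enzyme, run across varying inhibitor concentrations. The tritiated cyclic nucleotide substrate was used at 1/3 of Km. Background was subtracted, counts were plotted against inhibitor concentration, and IC50 was fitted by non-linear regression. Values are mean ± SD from at least three experiments.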

[3] = target: cGMP-inhibited 3',5'-cyclic phosphodiesterase 3B (Homo sapiens, UniProt Q13370); assay: Inhibition of human recombinant PDE3B pre-incubated for 5 mins before [3H]cAMP substrate addition and measured 20 mins post substrate addition by scintillation proximity assay; in short: as §1
Chain of cGMP-inhibited 3',5'-cyclic phosphodiesterase 3B (Q13370 whole entry): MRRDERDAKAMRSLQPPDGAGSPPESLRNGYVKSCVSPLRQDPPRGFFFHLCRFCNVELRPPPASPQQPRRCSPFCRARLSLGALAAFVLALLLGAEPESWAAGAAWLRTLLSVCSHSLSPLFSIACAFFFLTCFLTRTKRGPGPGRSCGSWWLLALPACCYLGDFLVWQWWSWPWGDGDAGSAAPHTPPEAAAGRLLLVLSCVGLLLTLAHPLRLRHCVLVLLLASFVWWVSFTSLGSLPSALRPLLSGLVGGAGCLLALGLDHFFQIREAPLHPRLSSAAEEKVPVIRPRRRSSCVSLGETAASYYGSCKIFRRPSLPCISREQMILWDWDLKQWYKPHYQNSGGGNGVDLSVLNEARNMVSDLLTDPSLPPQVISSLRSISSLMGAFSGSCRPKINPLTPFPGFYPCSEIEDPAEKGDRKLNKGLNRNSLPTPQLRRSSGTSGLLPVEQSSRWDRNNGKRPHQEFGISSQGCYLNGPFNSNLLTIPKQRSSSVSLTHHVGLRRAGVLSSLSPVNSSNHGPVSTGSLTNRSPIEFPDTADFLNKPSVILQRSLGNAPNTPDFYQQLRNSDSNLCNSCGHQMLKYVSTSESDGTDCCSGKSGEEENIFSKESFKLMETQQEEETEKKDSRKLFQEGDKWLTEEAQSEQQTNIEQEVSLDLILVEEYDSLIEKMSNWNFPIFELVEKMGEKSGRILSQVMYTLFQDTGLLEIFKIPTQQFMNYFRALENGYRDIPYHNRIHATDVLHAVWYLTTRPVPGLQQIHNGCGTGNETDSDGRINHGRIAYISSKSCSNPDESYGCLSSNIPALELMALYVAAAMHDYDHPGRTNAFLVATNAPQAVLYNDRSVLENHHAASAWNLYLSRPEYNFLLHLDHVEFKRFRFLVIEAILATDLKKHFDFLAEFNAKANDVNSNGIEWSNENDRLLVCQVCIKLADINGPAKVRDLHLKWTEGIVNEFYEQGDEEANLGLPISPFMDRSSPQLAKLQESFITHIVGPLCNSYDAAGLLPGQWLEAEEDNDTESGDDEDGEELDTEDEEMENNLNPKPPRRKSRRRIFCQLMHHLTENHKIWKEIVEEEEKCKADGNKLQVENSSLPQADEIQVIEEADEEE

[4] = target: 3',5'-cyclic-AMP phosphodiesterase 4B (Homo sapiens, UniProt Q07343); assay: Inhibition of human recombinant PDE4B pre-incubated for 5 mins before [3H]cAMP substrate addition and measured 20 mins post substrate addition by scintillation proximity assay; in short: as §1
Chain of 3',5'-cyclic-AMP phosphodiesterase 4B (Q07343 whole entry): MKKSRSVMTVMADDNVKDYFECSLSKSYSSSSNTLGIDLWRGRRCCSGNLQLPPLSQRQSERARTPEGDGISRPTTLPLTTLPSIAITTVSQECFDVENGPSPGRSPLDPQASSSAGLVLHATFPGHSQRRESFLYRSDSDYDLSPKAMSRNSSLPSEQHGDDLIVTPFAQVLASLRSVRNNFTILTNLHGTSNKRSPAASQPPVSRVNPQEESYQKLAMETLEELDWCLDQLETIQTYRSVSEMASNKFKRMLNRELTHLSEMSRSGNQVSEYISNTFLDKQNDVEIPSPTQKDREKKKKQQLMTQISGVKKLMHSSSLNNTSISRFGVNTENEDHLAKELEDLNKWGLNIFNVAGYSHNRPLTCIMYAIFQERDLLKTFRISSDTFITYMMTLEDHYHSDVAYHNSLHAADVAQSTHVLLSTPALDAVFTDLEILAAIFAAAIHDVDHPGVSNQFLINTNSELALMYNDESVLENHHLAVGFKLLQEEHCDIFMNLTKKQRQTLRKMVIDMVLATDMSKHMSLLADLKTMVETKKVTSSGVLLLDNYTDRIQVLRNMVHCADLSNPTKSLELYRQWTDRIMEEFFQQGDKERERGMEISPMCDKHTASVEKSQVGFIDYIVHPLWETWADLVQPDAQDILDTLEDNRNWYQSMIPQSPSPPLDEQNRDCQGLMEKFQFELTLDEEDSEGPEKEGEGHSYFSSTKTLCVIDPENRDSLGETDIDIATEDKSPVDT

[5] = target: cGMP-inhibited 3',5'-cyclic phosphodiesterase 3A (Homo sapiens, UniProt Q14432); assay: Inhibition of human recombinant PDE3A pre-incubated for 5 mins before [3H]cAMP substrate addition and measured 20 mins post substrate addition by scintillation proximity assay; in short: as §1
Chain of cGMP-inhibited 3',5'-cyclic phosphodiesterase 3A (Q14432 whole entry): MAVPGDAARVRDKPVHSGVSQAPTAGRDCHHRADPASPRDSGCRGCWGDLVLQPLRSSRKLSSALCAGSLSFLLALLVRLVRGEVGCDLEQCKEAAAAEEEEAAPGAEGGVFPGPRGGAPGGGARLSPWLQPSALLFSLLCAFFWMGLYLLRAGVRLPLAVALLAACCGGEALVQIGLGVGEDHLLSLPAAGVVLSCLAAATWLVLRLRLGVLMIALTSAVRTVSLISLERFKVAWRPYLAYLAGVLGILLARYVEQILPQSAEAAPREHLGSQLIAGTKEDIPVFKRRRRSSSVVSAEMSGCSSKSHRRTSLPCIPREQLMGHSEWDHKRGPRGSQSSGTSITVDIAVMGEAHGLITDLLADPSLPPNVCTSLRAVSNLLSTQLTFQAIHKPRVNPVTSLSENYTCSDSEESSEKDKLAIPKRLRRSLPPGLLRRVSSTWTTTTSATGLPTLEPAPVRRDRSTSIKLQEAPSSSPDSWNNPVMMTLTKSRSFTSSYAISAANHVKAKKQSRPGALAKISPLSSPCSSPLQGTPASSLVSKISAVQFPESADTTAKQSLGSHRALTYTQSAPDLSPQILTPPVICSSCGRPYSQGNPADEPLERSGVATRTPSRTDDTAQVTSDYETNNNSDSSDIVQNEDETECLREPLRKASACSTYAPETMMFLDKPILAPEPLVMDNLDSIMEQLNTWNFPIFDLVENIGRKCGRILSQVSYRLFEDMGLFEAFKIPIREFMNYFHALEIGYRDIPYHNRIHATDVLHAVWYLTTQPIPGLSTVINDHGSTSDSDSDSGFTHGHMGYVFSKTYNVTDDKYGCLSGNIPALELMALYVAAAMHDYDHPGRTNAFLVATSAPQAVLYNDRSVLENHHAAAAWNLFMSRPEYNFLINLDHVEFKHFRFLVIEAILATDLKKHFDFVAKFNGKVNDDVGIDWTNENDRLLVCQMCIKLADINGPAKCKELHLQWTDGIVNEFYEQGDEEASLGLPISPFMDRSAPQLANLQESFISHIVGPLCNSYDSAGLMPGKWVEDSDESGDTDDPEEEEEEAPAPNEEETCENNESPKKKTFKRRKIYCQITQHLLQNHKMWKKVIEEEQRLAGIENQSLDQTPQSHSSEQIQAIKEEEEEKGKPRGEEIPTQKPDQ

IC50 ([1]; read-out: IC50) [µM] | Structure (SMILES) | also measured
0.008 | COc1ccc(-c2cccnc2Oc2ccc(C(=O)c3nc4ccccc4n3C)cc2)cc1 | 
4.25 | COc1cc2c(-c3ccc(N4CCC(C)(O)CC4)nc3)cnnc2cc1OCc1ccccc1 | 
0.00152 | COc1cc2nncc(-c3cnc(N4CCC(O)(c5cccnc5)CC4)c(C)c3)c2cc1OC | IC50 [2]: 7.83 µM; IC50 [3]: 4.11 µM; IC50 [4]: 8.73 µM; IC50 [5]: 3.07 µM
10.8 | COc1cc2c(-c3ccc(N4CCC(C)(O)CC4)nc3)cnnc2cc1O | 
0.0793 | COc1cc2c(-c3cnc(N4CCC(O)(c5ccc(F)nc5)CC4)c(C)c3)cnnc2cc1OCCCF | 
0.014 | COc1cc2nncc(-c3ccc(N4CCC(O)(c5cccnc5)CC4)nc3)c2cc1OC | 
0.518 | COc1cc2c(-c3cnc(N4CCC(O)(c5ccc(F)nc5)CC4)c(C)c3)cnnc2cc1OCc1ccc2ccccc2n1 | 
0.00286 | COc1cc2nncc(-c3cnc(N4CCC(O)(c5ccc(F)nc5)CC4)c(C)c3)c2cc1OC | IC50 [2]: 25.4 µM; IC50 [3]: 6.54 µM; IC50 [4]: 30.6 µM; IC50 [5]: 3.7 µM
0.0098 | COc1cc2nncc(-c3cnc(N4CCC(O)(c5ccc(Cl)nc5)CC4)c(C)c3)c2cc1OC | 
0.00373 | Cn1c(C(=O)c2ccc(Oc3ncccc3-c3cccnc3)cc2)nc2ccccc21 | IC50 [2]: 40.3 µM; IC50 [3]: 234 µM; IC50 [4]: 25.9 µM; IC50 [5]: 167 µM
 | COc1ccc(C(=O)c2cccnc2Oc2ccc(C(=O)c3nc4ccccc4n3C)cc2)cc1 | IC50 [1]: Not Active
0.0184 | COc1cc2nncc(-c3ccc(N4CCC(C)(O)CC4)nc3)c2cc1OC | 
1.55 | COc1cc2c(-c3ccc(N4CCC(O)(c5cccnc5)CC4)nc3)cnnc2cc1OCc1ccccc1 | 
 | Cc1cc(-c2cnnc3ccccc23)cnc1N1CCC(O)(c2ccc(F)nc2)CC1 | IC50 [1]: Not Active
0.0186 | Cn1c(C(=O)c2ccc(Oc3ncccc3-c3ccccc3)cc2)nc2ccccc21 | 
 | Cn1c(C(=O)c2ccc(Oc3ncccc3C(=O)c3ccccc3)cc2)nc2ccccc21 | IC50 [1]: Not Active
0.35 | COc1cc2c(-c3cnc(N4CCC(O)(c5ccc(F)nc5)CC4)c(C)c3)cnnc2cc1OCc1ccccc1 | 
0.00552 | COc1cc2nncc(-c3cnc(N4CCC(O)(c5cccnc5)CC4)c(Cl)c3)c2cc1OC | 
> 1.9 | CC(=O)N1CCC(C(=O)c2cccnc2Oc2ccc(C(=O)c3nc4ccccc4n3C)cc2)CC1 | 
6.62 | COc1cc2c(-c3ccc(N4CCC(O)(c5cccnc5)CC4)nc3)cnnc2cc1O | 
 | Cc1cc(-c2cnnc3cc4c(cc23)OCO4)cnc1N1CCC(O)(c2ccc(F)nc2)CC1 | IC50 [1]: Not Active
